PfGluPho inh: PfG6PD enzyme inhibitors, primary screen, biochemical, fluorescence intensity, uHTS | glucose-6-phosphate dehydrogenase-6-phosphogluconolactonase (Plasmodium falciparum 3D7) | PfGluPho enzyme, NADPH resazurin-diaphorase fluorescence | inhibition, % at 20 µM | actives 0.78% (n = 350,000);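 active = inhibition reaching at least a set limit at 20 µM in the primary screen, cut at about 59% in these data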;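 also: 0% = DMSO wells with substrate and 100% = DMSO wells lacking glucose-6-phosphate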
Redox H2O2 prof: compounds producing H2O2 with reducing agent – biochemical, NIH compound library profiling, artefact control for MLSCN library redox annotation, primary screen. DTT-dependent redox cycling H2O2, phenol red/HRP absorbance; 100% = 100 µM peroxide control, 0% = buffer. activation, % at 10 µM. actives 0.03% (n = 200,000);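 active = activation of at least 50% relative to the plate's high and low controls in the primary single-dose screen; inactive = activation below 50%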;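 also: compound incubated with DTT at 0.8 mM final as the reducing agent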
Lmaj promast: Leishmania major promastigote growth inhibition, primary screen; Leishmania major promastigotes, resazurin fluorescence viability; inhibition, % at 10 µM; actives 9% (n = 200,000);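 also: promastigotes grown with compound for 44 hours at 28 °C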
Diaphorase act: compounds boosting diaphorase resazurin reduction – biochemical, uHTS, resorufin fluorescence, counter-screen for diaphorase-coupled primary assays, primary screen; Diaphorase/resazurin coupled assay, 16 min; hits give high values; 1 = vehicle wells, 0 = NADH-free wells; activation factor at 20 µM; actives 0.005% (n = 190,000);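 active = diaphorase activity raised at least twofold by the compound at 20 µM; inactive = activation factor below 2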
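Material: purified diaphorase enzyme from Clostridium kluyveri; Also added: 0.114 mM NADH and 0.1 mM resazurin, final amounts; Doses: single compound dose of 20 µM, 1% DMSO final; Times: 16 min enzyme reaction, ambient temperature; Detection: resorufin fluorescence, excitation 544 nm, emission 590 nm; Measure: increased resorufin signal from activators or reducing compounds.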
G6PDH counter: L. mesenteroides G6PDH inhibitors, counter-screen for G6PDH-coupled screening assays, biochemical, Leuconostoc mesenteroides enzyme | inhibition, % at 5 µM | glucose-6-phosphate dehydrogenase [Leuconostoc mesenteroides] | actives 0.12% (n = 200,000) | Purified L. mesenteroides G6PDH, diaphorase/resazurin coupled fluorescence, 45 min
Diaph inh CS: diaphorase inhibitors and chemical oxidizers, primary screen, counter-screen for diaphorase-coupled primary assays, biochemical, uHTS, resorufin fluorescence. diaphorase resazurin-to-resorufin fluorescence, NADH, 16 min; bacterial (C. kluyveri) enzyme, not human. inhibition, % at 20 µM. actives 0.69% (n = 190,000). AID 1217, 2008;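 active = primary screen inhibition at 20 µM above a set limit, cut at about 50% in these data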;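 also: plate controls were DMSO with full reaction for no effect and wells lacking NADH for full effect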
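System: Bacterial diaphorase enzyme (C. kluyveri) | Incubation: 16-min room-temperature incubation before reading | Benchmarks: No-NADH positive control and DMSO neutral control | Measured by: Resorufin fluorescence 544/590 nm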
* marks the source's active call; other numbers are inactive results. The full list was thinned out, with hits kept by preference. Rule as the data show it, unless noted: active = inhibition above about 50%; inactive = the rest.

CN(Cc1ccccc1)C(=O)c1ccccc1N(C)S(=O)(=O)c1ccccc1 was read as PfGluPho inh -10.
COc1cccc(-c2nc(NCc3cccnc3)c3ccccc3n2)c1O was read as PfGluPho inh 8.
Cc1ccc(NC(=O)CSc2ncccc2C(=O)Oc2cccc([N+](=O)[O-])c2)cc1Cl was read as PfGluPho inh 4, Redox H2O2 prof 0, Lmaj promast 70*, Diaphorase act 1.1, G6PDH counter 4 and Diaph inh CS -9.
For CCOc1ccc(NC(=O)Cn2ncc3ccccc32)cc1 the results were PfGluPho inh -6.
`O=C(c1cncs1)N1CCCC(CNS(=O)(=O)c2cccs2)C1` (stereo not drawn) gave PfGluPho inh -5, Redox H2O2 prof -1, Lmaj promast -4, Diaphorase act 0.8, G6PDH counter 9 and Diaph inh CS 18.
For Cc1ccc(Sc2ccc([N+](=O)[O-])cc2[N+](=O)[O-])nc1 the results were PfGluPho inh 35, Redox H2O2 prof 0, Lmaj promast 58*, Diaphorase act 1, G6PDH counter 5 and Diaph inh CS 4.
`Cc1ccc(CNC(=O)c2cnccn2)cc1` gave PfGluPho inh -25, Redox H2O2 prof 0, Lmaj promast -8, Diaphorase act 1, G6PDH counter 3 and Diaph inh CS -1.
`O=C1N[C@@H](Cc2ccccc2)C(=O)N2[C@@H]1C[C@@]1(Br)c3ccccc3N(S(=O)(=O)c3ccccc3)[C@@H]21` gave PfGluPho inh 16.
For Cc1ccsc1C(=O)N1CCC(CO)(Cc2ccccc2)CC1 the results were PfGluPho inh -1, Redox H2O2 prof 0, Lmaj promast 8, Diaphorase act 1, G6PDH counter 14 and Diaph inh CS -2.
Screening OCC1OC(n2ccc3c(SCc4ccccc4)ncnc32)C(O)C1O (stereo not drawn) returned PfGluPho inh 30.
CCCCNC(=O)/C(=C\c1ccc([N+](=O)[O-])o1)NC(=O)c1ccccc1 was read as PfGluPho inh 2, Redox H2O2 prof 0, Lmaj promast 67*, Diaphorase act 0.9, G6PDH counter -4 and Diaph inh CS 6.
CCOc1ccc2nc(N(CCN(CC)CC)C(=O)c3ccc([N+](=O)[O-])cc3)sc2c1 was read as PfGluPho inh -8, Redox H2O2 prof 6, Lmaj promast 20, Diaphorase act 1, G6PDH counter 6 and Diaph inh CS -2.
Screening CN(C)c1nc2ccccc2c(N)c1-c1ccccc1 returned PfGluPho inh -19, Redox H2O2 prof -2, Lmaj promast 96*, Diaphorase act 0.8, G6PDH counter 3 and Diaph inh CS 21.
O=C1c2ccccc2NC(c2cccnc2)N1c1ccccc1F (stereo not drawn) was read as PfGluPho inh 4, Redox H2O2 prof 0, Lmaj promast 31, Diaphorase act 0.9, G6PDH counter -2 and Diaph inh CS 6.
`O=C(Nc1cccc(Cl)c1)Nc1ccccc1-n1ccnc1` gave PfGluPho inh -5, Redox H2O2 prof 0, Lmaj promast 74*, Diaphorase act 0.9, G6PDH counter 8 and Diaph inh CS 5.
`Cc1ccc(NC(=S)NC(NC(=O)c2ccccc2C)C(Cl)(Cl)Cl)c(C)c1` (stereo not drawn) gave PfGluPho inh 27, Redox H2O2 prof 3, Lmaj promast 28, Diaphorase act 0.8, G6PDH counter 2 and Diaph inh CS 18.
For CCC1(CC)C(=O)C2=C3C1[C@H](C(=O)OC)CC(C(=O)OC)C[C@H]3[C@H]1C(=O)N(c3ccccc3)C(=O)[C@H]1[C@H]2C (stereo partly drawn) the results were PfGluPho inh -14.
For CCS(=O)(=O)c1ccc(OC)c(N=Nc2ccc(O)c3ncccc23)c1 the results were PfGluPho inh -13, Redox H2O2 prof 0, Lmaj promast 100*, Diaphorase act 0.7, G6PDH counter 32 and Diaph inh CS 33.

Source: PubChem BioAssay (several laboratories)
